What was measured:
Mus musculus [1] = test: Compound was tested in vivo for its ability to inhibit DTH(delayed type hypersensitivity ) in mouse at a concentration of 100 mg/kg; type: functional
How it was run: (§1)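 Male CD-1 mice (25–30 g, n = 8-16) sensitized day 0 by s.c. 1 mg methylated BSA in saline/Freund's complete adjuvant; negative controls saline/FCA. Day 7 challenge: MBSA 0.1 mg into right hind footpad, saline in left. Oral dosing once daily days 4–6 plus twice on day 7 (1 h before, 6 h after challenge). Paw edema read 24 h post-challenge; Student's t-test.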

Rattus norvegicus [2] = test: Compound was tested in vivo for its ability to inhibit DTH(delayed type hypersensitivity ) in rat at a concentration of 50 mg/kg; type: functional
How it was run: (§2)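 Male CFHB rats (160-180 g, n=7-12) sensitized day 0 by tail-base s.c. FCA (0.4 mg M. tuberculosis in liquid paraffin); controls got incomplete adjuvant. Day 7 challenge: soluble M. tuberculosis extract 0.4 mg into right hind footpad, saline in left. Oral dosing once daily days 4-6 and twice day 7 (1 h before, 6 h after). Edema read at 24 h; Student's t-test.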

[3] = molecular target: Dihydroorotate dehydrogenase (quinone), mitochondrial (Rattus norvegicus, UniProt Q63707); test: Inhibitory concentration tested against enzyme dihydroorotate dehydrogenase in rat
Dihydroorotate dehydrogenase (quinone), mitochondrial (Rattus norvegicus, UniProt Q63707), sequence (Q63707 whole entry): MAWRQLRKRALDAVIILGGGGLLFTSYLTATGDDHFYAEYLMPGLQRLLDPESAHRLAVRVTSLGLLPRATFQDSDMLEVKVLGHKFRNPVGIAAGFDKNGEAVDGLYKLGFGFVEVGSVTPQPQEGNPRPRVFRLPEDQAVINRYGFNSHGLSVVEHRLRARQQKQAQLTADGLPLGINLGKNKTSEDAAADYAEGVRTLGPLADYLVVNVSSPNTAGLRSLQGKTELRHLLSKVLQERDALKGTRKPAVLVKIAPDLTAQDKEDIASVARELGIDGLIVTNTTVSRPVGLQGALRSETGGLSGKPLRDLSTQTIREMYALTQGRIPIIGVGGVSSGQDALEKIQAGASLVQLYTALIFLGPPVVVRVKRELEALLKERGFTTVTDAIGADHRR

[4] = molecular target: Dihydroorotate dehydrogenase (quinone), mitochondrial (Mus musculus, UniProt O35435); test: Inhibitory concentration tested on enzyme dihydroorotate dehydrogenase in mouse
Dihydroorotate dehydrogenase (quinone), mitochondrial (Mus musculus, UniProt O35435), sequence (O35435 whole entry): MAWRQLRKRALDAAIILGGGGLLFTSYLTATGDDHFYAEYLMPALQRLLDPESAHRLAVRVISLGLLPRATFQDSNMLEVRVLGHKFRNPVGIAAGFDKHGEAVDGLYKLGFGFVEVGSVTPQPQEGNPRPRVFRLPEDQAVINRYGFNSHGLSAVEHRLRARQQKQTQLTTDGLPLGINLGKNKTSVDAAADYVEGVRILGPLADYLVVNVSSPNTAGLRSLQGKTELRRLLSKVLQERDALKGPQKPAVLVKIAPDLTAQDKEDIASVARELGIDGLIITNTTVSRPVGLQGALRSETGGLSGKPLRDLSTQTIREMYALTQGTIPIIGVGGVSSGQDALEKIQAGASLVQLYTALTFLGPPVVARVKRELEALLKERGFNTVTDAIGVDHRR

[5] = t1/2 in mouse plasma after oral dose (30/mg/Kg); type: ADME, organism-based
How it was run: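 Male CD-1 mice (25–32 g, n=5/time point) gavaged orally 30 mg/kg (10 mL/kg). Blood by exsanguination under ether at 0, 1, 3, 6, 24, 48, 72 h, pooled per time point, heparinized; plasma stored −20 °C. Drug quantified by reversed-phase HPLC (ODS, pH 7 phosphate/acetonitrile 65:35, UV 300 nm) with internal standard and spiked-plasma calibration.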

[6] = t1/2 in rat plasma after oral dose (10 mg/kg); type: ADME, organism-based
How it was run: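 Male Wistar CFHB rats (190–220 g, n=3/time point) given 10 mg/kg orally by gavage (10 mL/kg). Cardiac-puncture blood under ether at 0, 1, 3, 6, 24, 48, 72 h, individual heparinized samples; plasma kept at −20 °C. Levels by HPLC (ODS column, 0.1 M pH 7 phosphate 65%/acetonitrile 35%, UV 300 nm), internal standard, peak-area calibration from spiked blank plasma.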

Mus musculus [7] = test: Compound was tested in vivo for its ability to inhibit DTH(delayed type hypersensitivity ) in mouse at a concentration of 30 mg/kg; type: functional; how it was run: as §1
Mus musculus [8] = test: In vivo ability to inhibit delayed type hypersensitivity in mouse at a concentration of 100 mg/kg; type: functional; how it was run: as §1
Rattus norvegicus [9] = test: Compound was tested in vivo for its ability to inhibit DTH(delayed type hypersensitivity )in rat at a concentration of 50 mg/kg; type: functional; how it was run: as §2
Rattus norvegicus [10] = test: Compound was tested in vivo for its ability to inhibit DTH(delayed type hypersensitivity )in rat at a concentration of 3 mg/kg; type: functional; how it was run: as §2
Mus musculus [11] = test: In vivo for its ability to inhibit delayed type hypersensitivity in mouse following 30 mg/kg administration.; type: functional; how it was run: as §1
Rattus norvegicus [12] = test: In vivo for its ability to inhibit delayed type hypersensitivity in rat following 10 mg/kg administration.
Rattus norvegicus [13] = test: Compound was tested in vivo for its ability to inhibit DTH(delayed type hypersensitivity ) in rat at a concentration of 10 mg/kg; type: functional; how it was run: as §2
Rattus norvegicus [14] = test: Compound was tested in vivo for its ability to inhibit DTH(delayed type hypersensitivity ) in rat at a concentration of 3 mg/kg; type: functional; how it was run: as §2
Rattus norvegicus [15] = test: Compound was tested in vivo for its ability to inhibit DTH(delayed type hypersensitivity )in rat at a concentration of 1 mg/kg; type: functional; how it was run: as §2

Compound	inhibition in vivo at 100 mg/kg (Mus musculus [1])	inhibition in vivo at 50 mg/kg (Rattus norvegicus [2])	IC50 [3]	IC50 [4]	half-life [5]	half-life [6]	other results
N#C/C(C(=O)Nc1ccccc1C(F)(F)F)=C(/O)C1CC1	-10%	-4%	> 100000 nM	> 100000 nM	–	–	–
C=CC/C(O)=C(\C#N)C(=O)Nc1ccc(C(F)(F)F)cc1	–	79%	107 nM	63 nM	23 h	4 h	inhibition in vivo at 30 mg/kg (Mus musculus [7]): 75%
C/C=C/C(O)=C(\C#N)C(=O)Nc1ccc(C(F)(F)F)cc1	54%	16%	1410 nM	4270 nM	–	–	–
C=C/C(O)=C(\C#N)C(=O)Nc1ccc(C(F)(F)F)cc1	–	74%	23 nM	–	–	–	inhibition in vivo at 100 mg/kg (Mus musculus [8]): 7%
N#C/C(C(=O)Nc1ccccc1Cl)=C(/O)C1CC1	43%	-12%	13300 nM	16600 nM	–	–	–
C#C/C(O)=C(\C#N)C(=O)Nc1ccc(C(F)(F)F)cc1	45%	4%	500 nM	2090 nM	–	–	–
N#CCc1ccc(NC(=O)/C(C#N)=C(\O)C2CC2)cc1	36%	3%	4570 nM	37200 nM	–	–	–
N#C/C(C(=O)Nc1ccc(CCc2ccccc2)cc1)=C(/O)C1CC1	–	–	138 nM	–	–	–	inhibition in vivo at 50 mg/kg (Rattus norvegicus [9]): 51%; inhibition in vivo at 100 mg/kg (Mus musculus [8]): 5%
Cc1ccc(NC(=O)/C(C#N)=C(\O)C2CC2)cc1	47%	28%	234 nM	288 nM	–	–	–
N#C/C(C(=O)Nc1cccc(Cl)c1)=C(/O)C1CC1	55%	25%	343 nM	3000 nM	2 h	3 h	–
Cc1cc(NC(=O)/C(C#N)=C(\O)C2CC2)ccc1C(F)(F)C(F)(F)F	–	–	11 nM	282 nM	11 h	10 h	inhibition in vivo at 3 mg/kg (Rattus norvegicus [10]): 70%; inhibition in vivo at 30 mg/kg (Mus musculus [11]): 65%
N#C/C(C(=O)Nc1cccc(C(F)(F)F)c1)=C(/O)C1CC1	–	49%	479 nM	525 nM	–	–	inhibition in vivo at 30 mg/kg (Mus musculus [7]): 41%
CCc1cc(NC(=O)/C(C#N)=C(\O)C2CC2)ccc1C(F)(F)F	–	–	40 nM	71 nM	6 h	6 h	inhibition in vivo at 30 mg/kg (Mus musculus [11]): 61%; inhibition in vivo at 10 mg/kg (Rattus norvegicus [12]): 74%
N#C/C(C(=O)Nc1ccc(Br)cc1)=C(/O)C1CC1	–	–	79 nM	36 nM	33 h	20 h	inhibition in vivo at 10 mg/kg (Rattus norvegicus [13]): 58%; inhibition in vivo at 30 mg/kg (Mus musculus [7]): 64%
CS(=O)(=O)c1ccc(NC(=O)/C(C#N)=C(\O)C2CC2)cc1	36%	50%	–	15100 nM	–	–	–
N#C/C(C(=O)Nc1ccccc1)=C(/O)C1CC1	–	43%	2000 nM	1580 nM	–	–	inhibition in vivo at 30 mg/kg (Mus musculus [7]): 25%
N#C/C(C(=O)Nc1ccc(Cl)cc1)=C(/O)C1CC1	–	–	–	36 nM	21 h	22 h	inhibition in vivo at 3 mg/kg (Rattus norvegicus [14]): 74%
Cc1cc(NC(=O)/C(C#N)=C(\O)C2CC2)ccc1OC(F)(F)F	–	–	18 nM	178 nM	14 h	4 h	inhibition in vivo at 3 mg/kg (Rattus norvegicus [10]): 46%; inhibition in vivo at 30 mg/kg (Mus musculus [11]): 61%
CSc1ccc(NC(=O)/C(C#N)=C(\O)C2CC2)cc1	46%	60%	13 nM	445 nM	< 2 h	< 1 h	–
N#C/C(C(=O)Nc1ccc(Oc2ccc(Cl)cc2)cc1)=C(/O)C1CC1	–	–	1510 nM	832 nM	21 h	39 h	inhibition in vivo at 30 mg/kg (Mus musculus [11]): 63%; inhibition in vivo at 10 mg/kg (Rattus norvegicus [12]): 31%
N#C/C(C(=O)Nc1ccc(C(F)(F)F)cn1)=C(/O)C1CC1	–	–	17 nM	158 nM	5 h	7 h	inhibition in vivo at 3 mg/kg (Rattus norvegicus [10]): 40%; inhibition in vivo at 100 mg/kg (Mus musculus [8]): 67%
Cc1cc(NC(=O)/C(C#N)=C(\O)C2CC2)ccc1C(F)(F)F	–	–	14 nM	55 nM	8 h	4 h	inhibition in vivo at 30 mg/kg (Mus musculus [11]): 81%; inhibition in vivo at 10 mg/kg (Rattus norvegicus [12]): 59%
C=C(C)/C(O)=C(\C#N)C(=O)Nc1ccc(C(F)(F)F)cc1	54%	78%	251 nM	195 nM	13 h	7 h	–
Cc1cc(NC(=O)/C(C#N)=C(\O)C2CC2)ccc1SC(F)(F)F	–	–	11 nM	178 nM	10 h	13 h	inhibition in vivo at 30 mg/kg (Mus musculus [11]): 55%; inhibition in vivo at 1 mg/kg (Rattus norvegicus [15]): 68%
C[S+]([O-])c1ccc(NC(=O)/C(C#N)=C(\O)C2CC2)cc1 (stereo not given)	1%	71%	832 nM	22400 nM	–	–	–
N#C/C(C(=O)Nc1ccc(S(=O)(=O)C(F)(F)F)cc1)=C(/O)C1CC1	–	–	3 nM	89 nM	14 h	14 h	inhibition in vivo at 3 mg/kg (Rattus norvegicus [14]): 66%; inhibition in vivo at 30 mg/kg (Mus musculus [7]): 43%
Cc1cc(NC(=O)/C(C#N)=C(\O)C2CC2)ccc1C#N	–	–	28 nM	36 nM	7 h	6 h	inhibition in vivo at 30 mg/kg (Mus musculus [11]): 66%; inhibition in vivo at 10 mg/kg (Rattus norvegicus [12]): 50%
N#C/C(C(=O)Nc1ccc([S+]([O-])C(F)(F)F)cc1)=C(/O)C1CC1 (stereo not given)	–	–	16 nM	417 nM	3 h	3 h	inhibition in vivo at 3 mg/kg (Rattus norvegicus [14]): 75%; inhibition in vivo at 30 mg/kg (Mus musculus [7]): 25%
N#C/C(C(=O)Nc1ccc(C#N)cc1)=C(/O)C1CC1	–	–	53 nM	42 nM	6 h	5 h	inhibition in vivo at 10 mg/kg (Rattus norvegicus [13]): 47%; inhibition in vivo at 30 mg/kg (Mus musculus [7]): 73%

Reference: ChEMBL document CHEMBL1129574, “Synthesis, structure-activity relationships, and pharmacokinetic properties of dihydroorotate dehydrogenase inhibitors: 2-cyano-3-cyclopropyl-3-hydroxy-N-[3'-methyl-4'-(trifluoromethyl)phenyl ] propenamide and related compounds” (J Med Chem, 1996)
